Source: ChEMBL document CHEMBL1255424, “Antistaphylococcal activity of ACHN-490 tested alone and in combination with other agents by time-kill assay” (2010)

What was measured:
Assay type in all cases: functional
Staphylococcus aureus [1] = test: Antibacterial activity against vancomycin-intermediate Staphylococcus aureus isolate 1009 after 24 hrs by modified broth macrodilution method; conditions: isolate 1009, 24 h
How it was run: (§1)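 MIC read after 24 h incubation by modified broth macrodilution, validated per CLSI recommendations, against recent clinical MRSA isolates (hospital- and community-acquired, hVISA, VISA, VRSA). Daptomycin tests ran in Mueller-Hinton broth with added calcium.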

Staphylococcus aureus [2] = test: Antibacterial activity against vancomycin-susceptible Staphylococcus aureus after 24 hrs by modified broth macrodilution method
How it was run: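 MICs determined in recent clinical MRSA isolates by a modified broth macrodilution method per CLSI recommendations, with 24 h incubation. Daptomycin tests used Mueller-Hinton broth supplemented with calcium. Value is the lowest inhibitory drug concentration.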

Staphylococcus aureus [3] = test: Antibacterial activity against hospital-acquired methicillin-resistant Staphylococcus aureus isolate 1838 after 24 hrs by modified broth macrodilution method; conditions: isolate 1838, 24 h; how it was run: as §1
Staphylococcus aureus [4] = test: Antibacterial activity against community-acquired methicillin-resistant panton-valentine leukocidin-positive Staphylococcus aureus isolate 1468 after 24 hrs by modified broth macrodilution method; conditions: isolate 1468, 24 h; how it was run: as §1
Staphylococcus aureus [5] = test: Antibacterial activity against methicillin-resistant Staphylococcus aureus isolate 2003 after 24 hrs by modified broth macrodilution method; conditions: isolate 2003, 24 h; how it was run: as §1
Staphylococcus aureus [6] = test: Antibacterial activity against community-acquired methicillin-resistant panton-valentine leukocidin-positive Staphylococcus aureus isolate 815 after 24 hrs by modified broth macrodilution method; conditions: isolate 815, 24 h; how it was run: as §1
Staphylococcus aureus [7] = test: Antibacterial activity against vancomycin-resistant Staphylococcus aureus isolate 557 after 24 hrs by modified broth macrodilution method; conditions: isolate 557, 24 h; how it was run: as §1
Staphylococcus aureus [8] = test: Antibacterial activity against vancomycin-intermediate Staphylococcus aureus isolate 1008 after 24 hrs by modified broth macrodilution method; conditions: isolate 1008, 24 h; how it was run: as §1
Staphylococcus aureus [9] = test: Antibacterial activity against vancomycin-resistant Staphylococcus aureus isolate 1264 after 24 hrs by modified broth macrodilution method; conditions: isolate 1264, 24 h; how it was run: as §1
Staphylococcus aureus [10] = test: Antibacterial activity against vancomycin-intermediate Staphylococcus aureus isolate 1004 after 24 hrs by modified broth macrodilution method; conditions: isolate 1004, 24 h; how it was run: as §1
Staphylococcus aureus [11] = test: Antibacterial activity against vancomycin-intermediate Staphylococcus aureus isolate 511 after 24 hrs by modified broth macrodilution method; conditions: isolate 511, 24 h; how it was run: as §1
Staphylococcus aureus [12] = test: Antibacterial activity against vancomycin-resistant Staphylococcus aureus isolate 1263 after 24 hrs by modified broth macrodilution method; conditions: isolate 1263, 24 h; how it was run: as §1
Staphylococcus aureus [13] = test: Antibacterial activity against community-acquired methicillin-resistant panton-valentine leukocidin-positive Staphylococcus aureus isolate 593 after 24 hrs by modified broth macrodilution method; conditions: isolate 593, 24 h; how it was run: as §1
Staphylococcus aureus [14] = test: Antibacterial activity against vancomycin-hetero-intermediate Staphylococcus aureus isolate 873 after 24 hrs by modified broth macrodilution method; conditions: isolate 873, 24 h; how it was run: as §1
Staphylococcus aureus [15] = test: Antibacterial activity against vancomycin-intermediate Staphylococcus aureus isolate 1003 after 24 hrs by modified broth macrodilution method; conditions: isolate 1003, 24 h; how it was run: as §1
Staphylococcus aureus [16] = test: Antibacterial activity against hospital-acquired methicillin-resistant Staphylococcus aureus isolate 1776 after 24 hrs by modified broth macrodilution method; conditions: isolate 1776, 24 h; how it was run: as §1
Staphylococcus aureus [17] = test: Antibacterial activity against vancomycin-intermediate Staphylococcus aureus isolate 770 after 24 hrs by modified broth macrodilution method; conditions: isolate 770, 24 h; how it was run: as §1
Staphylococcus aureus [18] = test: Antibacterial activity against vancomycin-intermediate Staphylococcus aureus isolate 1984 after 24 hrs by modified broth macrodilution method; conditions: isolate 1984, 24 h; how it was run: as §1
Staphylococcus aureus [19] = test: Antibacterial activity against vancomycin-intermediate Staphylococcus aureus isolate 555 after 24 hrs by modified broth macrodilution method; conditions: isolate 555, 24 h; how it was run: as §1
Staphylococcus aureus [20] = test: Antibacterial activity against hospital-acquired methicillin-resistant Staphylococcus aureus isolate 1751 after 24 hrs by modified broth macrodilution method; conditions: isolate 1751, 24 h; how it was run: as §1
Staphylococcus aureus [21] = test: Antibacterial activity against vancomycin-hetero-intermediate Staphylococcus aureus isolate 618 after 24 hrs by modified broth macrodilution method; conditions: isolate 618, 24 h; how it was run: as §1
Staphylococcus aureus [22] = test: Antibacterial activity against vancomycin-intermediate Staphylococcus aureus isolate 1014 after 24 hrs by modified broth macrodilution method; conditions: isolate 1014, 24 h; how it was run: as §1
Staphylococcus aureus [23] = test: Antibacterial activity against vancomycin-resistant Staphylococcus aureus isolate 509 after 24 hrs by modified broth macrodilution method; conditions: isolate 509, 24 h; how it was run: as §1
Staphylococcus aureus [24] = test: Antibacterial activity against vancomycin-intermediate Staphylococcus aureus isolate 1011 after 24 hrs by modified broth macrodilution method; conditions: isolate 1011, 24 h; how it was run: as §1
Staphylococcus aureus [25] = test: Antibacterial activity against vancomycin-intermediate Staphylococcus aureus isolate 1007 after 24 hrs by modified broth macrodilution method; conditions: isolate 1007, 24 h; how it was run: as §1
Staphylococcus aureus [26] = test: Antibacterial activity against vancomycin-intermediate Staphylococcus aureus isolate 1013 after 24 hrs by modified broth macrodilution method; conditions: isolate 1013, 24 h; how it was run: as §1
Staphylococcus aureus [27] = test: Antibacterial activity against hospital-acquired methicillin-resistant Staphylococcus aureus isolate 1851 after 24 hrs by modified broth macrodilution method; conditions: isolate 1851, 24 h; how it was run: as §1
Staphylococcus aureus [28] = test: Antibacterial activity against vancomycin-resistant Staphylococcus aureus after 24 hrs by modified broth macrodilution method; how it was run: as §1
Staphylococcus aureus [29] = test: Antibacterial activity against hospital-acquired methicillin-resistant Staphylococcus aureus isolate 1743 after 24 hrs by modified broth macrodilution method; conditions: isolate 1743, 24 h; how it was run: as §1
Staphylococcus aureus [30] = test: Antibacterial activity against vancomycin-resistant Staphylococcus aureus isolate 510 after 24 hrs by modified broth macrodilution method; conditions: isolate 510, 24 h; how it was run: as §1
Staphylococcus aureus [31] = test: Antibacterial activity against vancomycin-intermediate Staphylococcus aureus isolate 1005 after 24 hrs by modified broth macrodilution method; conditions: isolate 1005, 24 h; how it was run: as §1
Staphylococcus aureus [32] = test: Antibacterial activity against hospital-acquired methicillin-resistant Staphylococcus aureus isolate 1766 after 24 hrs by modified broth macrodilution method; conditions: isolate 1766, 24 h; how it was run: as §1
Staphylococcus aureus [33] = test: Antibacterial activity against community-acquired methicillin-resistant panton-valentine leukocidin-positive Staphylococcus aureus isolate 1471 after 24 hrs by modified broth macrodilution method; conditions: isolate 1471, 24 h; how it was run: as §1
Staphylococcus aureus [34] = test: Antibacterial activity against vancomycin-intermediate Staphylococcus aureus isolate 1287 after 24 hrs by modified broth macrodilution method; conditions: isolate 1287, 24 h; how it was run: as §1
Staphylococcus aureus [35] = test: Antibacterial activity against vancomycin-intermediate Staphylococcus aureus isolate 1015 after 24 hrs by modified broth macrodilution method; conditions: isolate 1015, 24 h; how it was run: as §1
Staphylococcus aureus [36] = test: Antibacterial activity against hospital-acquired methicillin-resistant Staphylococcus aureus isolate 1806 after 24 hrs by modified broth macrodilution method; conditions: isolate 1806, 24 h; how it was run: as §1
Staphylococcus aureus [37] = test: Antibacterial activity against vancomycin-intermediate Staphylococcus aureus isolate 1006 after 24 hrs by modified broth macrodilution method; conditions: isolate 1006, 24 h; how it was run: as §1
Staphylococcus aureus [38] = test: Antibacterial activity against community-acquired methicillin-resistant panton-valentine leukocidin-positive Staphylococcus aureus isolate 693 after 24 hrs by modified broth macrodilution method; conditions: isolate 693, 24 h; how it was run: as §1
Staphylococcus aureus [39] = test: Antibacterial activity against vancomycin-intermediate Staphylococcus aureus isolate 1012 after 24 hrs by modified broth macrodilution method; conditions: isolate 1012, 24 h; how it was run: as §1
Staphylococcus aureus [40] = test: Antibacterial activity against vancomycin-hetero-intermediate Staphylococcus aureus after 24 hrs by modified broth macrodilution method; how it was run: as §1
Staphylococcus aureus [41] = test: Antibacterial activity against vancomycin-intermediate Staphylococcus aureus isolate 1010 after 24 hrs by modified broth macrodilution method; conditions: isolate 1010, 24 h; how it was run: as §1
Staphylococcus aureus [42] = test: Antibacterial activity against community-acquired methicillin-resistant panton-valentine leukocidin-positive Staphylococcus aureus isolate 813 after 24 hrs by modified broth macrodilution method; conditions: isolate 813, 24 h; how it was run: as §1
Staphylococcus aureus [43] = test: Antibacterial activity against vancomycin-intermediate Staphylococcus aureus after 24 hrs by modified broth macrodilution method; how it was run: as §1
Staphylococcus aureus [44] = test: Antibacterial activity against community-acquired methicillin-resistant panton-valentine leukocidin-negative Staphylococcus aureus isolate 1470 after 24 hrs by modified broth macrodilution method; conditions: isolate 1470, 24 h; how it was run: as §1
Staphylococcus aureus [45] = test: Antibacterial activity against community-acquired methicillin-resistant panton-valentine leukocidin-positive Staphylococcus aureus isolate 1472 after 24 hrs by modified broth macrodilution method; conditions: isolate 1472, 24 h; how it was run: as §1
Staphylococcus aureus [46] = test: Antibacterial activity against community-acquired methicillin-resistant panton-valentine leukocidin-positive Staphylococcus aureus isolate 1469 after 24 hrs by modified broth macrodilution method; conditions: isolate 1469, 24 h; how it was run: as §1
Staphylococcus aureus [47] = test: Antibacterial activity against vancomycin-intermediate Staphylococcus aureus isolate 1017 after 24 hrs by modified broth macrodilution method; conditions: isolate 1017, 24 h; how it was run: as §1
Staphylococcus aureus [48] = test: Antibacterial activity against community-acquired methicillin-resistant panton-valentine leukocidin-positive Staphylococcus aureus isolate 950 after 24 hrs by modified broth macrodilution method; conditions: isolate 950, 24 h; how it was run: as §1
Staphylococcus aureus [49] = test: Antibacterial activity against hospital-acquired methicillin-resistant Staphylococcus aureus isolate 1867 after 24 hrs by modified broth macrodilution method; conditions: isolate 1867, 24 h; how it was run: as §1
Staphylococcus aureus [50] = test: Antibacterial activity against vancomycin-intermediate Staphylococcus aureus isolate 1016 after 24 hrs by modified broth macrodilution method; conditions: isolate 1016, 24 h; how it was run: as §1
Staphylococcus aureus [51] = test: Antibacterial activity against hospital-acquired methicillin-resistant Staphylococcus aureus isolate 1808 after 24 hrs by modified broth macrodilution method; conditions: isolate 1808, 24 h; how it was run: as §1

Measured: MIC

CN[C@@H]1[C@@H](O)[C@@](C)(O[C@@H]2[C@@H](O)[C@H](O[C@H]3OC(CNCCO)=CC[C@H]3N)[C@@H](N)C[C@H]2NC(=O)[C@H](O)CCN)OC[C@]1(C)O
8 µg/mL: Staphylococcus aureus [5]
1 µg/mL: Staphylococcus aureus [9] | Staphylococcus aureus [14] | Staphylococcus aureus [15] | Staphylococcus aureus [21] | Staphylococcus aureus [23] | Staphylococcus aureus [25] | Staphylococcus aureus [30] | Staphylococcus aureus [40] | Staphylococcus aureus [41] | Staphylococcus aureus [43]
4 µg/mL: Staphylococcus aureus [4] | Staphylococcus aureus [6] | Staphylococcus aureus [10] | Staphylococcus aureus [13] | Staphylococcus aureus [16] | Staphylococcus aureus [18] | Staphylococcus aureus [19] | Staphylococcus aureus [27] | Staphylococcus aureus [33] | Staphylococcus aureus [34] | Staphylococcus aureus [35] | Staphylococcus aureus [37] | Staphylococcus aureus [42] | Staphylococcus aureus [46] | Staphylococcus aureus [48] | Staphylococcus aureus [49]
0.5 µg/mL: Staphylococcus aureus [7] | Staphylococcus aureus [28]
2 µg/mL: all other assays above

CCCCCCCCCC(=O)N[C@@H](Cc1c[nH]c2ccccc12)C(=O)N[C@H](CC(N)=O)C(=O)N[C@@H](CC(=O)O)C(=O)N[C@@H]1C(=O)NCC(=O)N[C@@H](CCCN)C(=O)N[C@@H](CC(=O)O)C(=O)N[C@H](C)C(=O)N[C@@H](CC(=O)O)C(=O)NCC(=O)N[C@H](CO)C(=O)N[C@@H]([C@H](C)CC(=O)O)C(=O)N[C@@H](CC(=O)c2ccccc2N)C(=O)O[C@@H]1C
2 µg/mL: Staphylococcus aureus [1] | Staphylococcus aureus [8] | Staphylococcus aureus [15] | Staphylococcus aureus [18] | Staphylococcus aureus [22] | Staphylococcus aureus [25] | Staphylococcus aureus [26] | Staphylococcus aureus [34] | Staphylococcus aureus [37] | Staphylococcus aureus [50]
4 µg/mL: Staphylococcus aureus [19]
1 µg/mL: Staphylococcus aureus [4] | Staphylococcus aureus [11] | Staphylococcus aureus [21] | Staphylococcus aureus [24] | Staphylococcus aureus [31] | Staphylococcus aureus [32] | Staphylococcus aureus [35] | Staphylococcus aureus [39] | Staphylococcus aureus [41] | Staphylococcus aureus [47]
0.25 µg/mL: Staphylococcus aureus [2] | Staphylococcus aureus [7] | Staphylococcus aureus [9] | Staphylococcus aureus [28] | Staphylococcus aureus [29] | Staphylococcus aureus [48]
0.5 µg/mL: all other assays above

Nc1nc(/C(=N/O)C(=O)N[C@@H]2C(=O)N3C(C(=O)O)=C(/C=C4\CCN([C@@H]5CCNC5)C4=O)CS[C@H]23)ns1 [CEFTOBIPROLE]
4 µg/mL: Staphylococcus aureus [24] | Staphylococcus aureus [39] | Staphylococcus aureus [50]
0.5 µg/mL: Staphylococcus aureus [2] | Staphylococcus aureus [6] | Staphylococcus aureus [9] | Staphylococcus aureus [28] | Staphylococcus aureus [34] | Staphylococcus aureus [43]
1 µg/mL: Staphylococcus aureus [4] | Staphylococcus aureus [7] | Staphylococcus aureus [10] | Staphylococcus aureus [13] | Staphylococcus aureus [19] | Staphylococcus aureus [20] | Staphylococcus aureus [25] | Staphylococcus aureus [27] | Staphylococcus aureus [30] | Staphylococcus aureus [31] | Staphylococcus aureus [33] | Staphylococcus aureus [35] | Staphylococcus aureus [36] | Staphylococcus aureus [38] | Staphylococcus aureus [42] | Staphylococcus aureus [45] | Staphylococcus aureus [46] | Staphylococcus aureus [48] | Staphylococcus aureus [51]
2 µg/mL: all other assays above

CC(=O)NC[C@H]1CN(c2ccc(N3CCOCC3)c(F)c2)C(=O)O1 [LINEZOLID]
1 µg/mL: Staphylococcus aureus [37] | Staphylococcus aureus [43] | Staphylococcus aureus [50]
